# Lmaj promast = reduces viability of Leishmania major promastigotes; resazurin fluorescence viability; inhibition, % at 10 µM; 200,000 tested, 9% active; AID 1063; in the data active = inhibition above about 50%;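 also: promastigotes grown with compound for 44 hours at 28 °C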
# PTEN del growth = suppresses growth of cells with PTEN deletion. viability, % at 10 µM. 140,000 tested, 1.2% active. HCT116 PTEN-null viability, CellTiter-Glo, 60 h; stronger effect = lower value;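 active = viability at or below a set limit, 4 SD under the median of all tested compounds, cut at about 3.7% in these data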;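 also: PTEN knockout HCT116 line with beta catenin targeted HCT116 as companion control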
# bCat KO growth = beta-catenin-lacking colon tumor cell growth suppression. viability, % at 10 µM. 140,000 tested, 1.5% active. AID 818. HCT116 beta-catenin knockout viability, CellTiter-Glo, 60 h; stronger effect = lower value;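 active = viability at or under a set limit, the compound median less 4 SD, cut at about 6% in these data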
# Dynein transport = dynein cargo transport inhibition; z-score, hits read low; 3617.4 mouse cells, GR-EGFP nuclear translocation imaging; test concentration mostly 20 µM; stimulated with dexamethasone, 1 µM; stronger effect = lower value; 220,000 tested, 0.47% active; AID 1381;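 active = plate z-score of nuclear minus cytoplasmic receptor signal below a set negative limit, without overly bright fluorescence or cell loss, cut at about -3.5 in these data, passing the limit was not always enough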;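 also: z-score of nuclear minus cytoplasmic ring GR-EGFP intensity difference per well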
#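 Schedule: 48 h induction, then 1 h compound, then 30 min agonist, 37 °C. Buffer or medium: tetracycline-free induction medium containing charcoal-stripped FBS. Reagent: 1.0 µM final dexamethasone stimulus. Evaluation: nuclear versus cytoplasmic GR-EGFP signal, averaged per well. Signal: high-content fluorescence imaging after fixation.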
# Autophagy HCS = autophagy modulation, high-content screen | 190,000 tested, 0.98% active | MEF GFP-LC3 puncta imaging; test concentration mostly 10 µM | calls only at 10 µM (by protocol);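 active = percentage of spot-positive cells more than 3 SD above its plate mean, without a fluorescence outlier flag or 80% toxicity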
# Hits are given with their value; 0 = inactive; - = no result shown; + = active, no number; ! = not confirmed by another sample. Rows were chosen to be rich in hits. Some 9.2% of all compounds tested hit in one or more screens of this group.
SMILES,Lmaj promast,PTEN del growth,bCat KO growth,Dynein transport,Autophagy HCS
COc1ccccc1Nc1nc(NCCO)c2ccccc2n1,0,0,0,0,0
Cc1ccc(S(=O)(=O)c2ccc(-n3nc(C)cc3N)cc2)cc1,0,-,-,0,0
Cc1cc(C(=O)NC(=S)Nc2cccc(NC(=O)C(C)C)c2)ccc1[N+](=O)[O-],82,0,0,0,0
CC1CCN(CC(O)COCCC23CC4CC(CC(C4)C2)C3)CC1 (stereo not drawn),95,0,0,0,0
O=C(Nc1ccccc1C(=O)N1CCCCC1)NC1CCCCC1,0,-,-,0,0
CCOc1ccc(-n2c(-c3ccccc3)c[n+]3c2CCCCC3)cc1,100,0,0,0,0
Cn1c(C(=O)NCCCN2CCOCC2)cc2c(=O)n(C)c3ccccc3c21,0,0,0,0,0
CC(=O)Nc1ccc(N2CCCCC2)c(C(=O)Nc2cccc(C)c2)c1,81.5,0,0,0,0
O=C(Nc1cccn(Cc2cccc(F)c2)c1=O)NC1CCCCC1,83,-,-,0,0
N/C(=N\OC(=O)Cc1cccs1)c1ccc([N+](=O)[O-])cc1,0,0,0,0,0
CCOC(=O)c1ccc(NC(=O)c2cc(OC)c(OC)c(OC)c2Br)cc1,73.7,0,0,0,0
COc1ccc(C(CC(=O)c2ccccc2)CC(=O)c2ccccc2)cc1,-,-,-,0,-
CN(C)c1ccc(C(=O)/C=C/c2ccccc2)cc1,0,-,-,0,0
CC(C)Cn1c(/C=C/c2ccco2)nc2ccccc21,61.1,0,0,0,0
Cn1c(C(=O)NCCCN2CCN(c3ccccc3F)CC2)cc2c(=O)n(C)c3ccccc3c21,0,0,1.7,0,0
c1ccc(-c2ccccc2OCCOCCN2CCc3ccccc3C2)cc1,76.8,-,-,0,0
O=C(Cn1cncn1)c1ccccc1,-,-,-,0,-
O=C(NCCSc1ccc(Cl)cc1)c1ccc(CN2CCOCC2)cc1,0,-,-,0,0
O=C(O)CC(NC(=O)c1ccncc1)c1ccccc1 (stereo not drawn),0,-,-,0,0
COc1ccc(C2CC(C(F)(F)F)n3nc(C(=O)Nc4c(C)n(C)n(-c5ccccc5)c4=O)c(Cl)c3N2)cc1 (stereo not drawn),69,0,0,0,0
O=C(NC(=S)Nc1ccc(NC(=O)c2cccs2)cc1)c1ccco1,0,0,0,0,0
Cc1cccc(OCCOc2ccccc2C=C(C#N)C#N)c1,93.9,0,0,0,0
OCCC1CN(Cc2ccncc2)CCN1C1CCCC1 (stereo not drawn),0,-,-,0,0
CCC(C)N1C(=O)S/C(=C/c2ccc3c(c2)n(C)c(=O)n3C)C1=O (stereo not drawn),0,-,-,0,0
CC(C)OP(=O)(OC(C)C)C(Nc1ccccc1)c1cccc2c1OCO2 (stereo not drawn),0,0,0,0,0
SMILES,Lmaj promast,PTEN del growth,bCat KO growth,Dynein transport,Autophagy HCS
COc1ccccc1Nc1nc(NCC2CCCO2)c2ccccc2n1 (stereo not drawn),100,-,-,0,0
O=C(CN1CCN(Cc2ccccc2)CC1)Nc1ccc([N+](=O)[O-])cc1C(=O)Nc1ccccc1F,99,0,0,0,0
CCN(CC(O)COc1ccc(OCC(O)CN(CC)C2CCCCC2)cc1)C1CCCCC1 (stereo not drawn),100,0,0,0,0
c1ccc(-c2cn3c4c(sc3n2)CCCC4)cc1,0,0,0,0,0
O=C(c1ccccc1)c1ccc(OCCCN2CCCC2)cc1,99.0,0,0,0,0
O=C(c1cccc(OC2CCN(C3CCCC3)CC2)c1)N1CCCCCCC1,88.9,-,-,0,0
O=C(NNc1ncc(C(F)(F)F)cc1Cl)c1c(Cl)cccc1Cl,0,0,0,0,+
O=C(N/N=C/c1ccc([N+](=O)[O-])o1)c1cc(-c2cccc(Br)c2)nc2ccccc12,100.3,1.7,1.8,0,0
CCOC(=O)N1CCN(CC(O)COc2cc(C)ccc2C(C)C)CC1 (stereo not drawn),0,0,0,0,0
O=c1c(Cl)c(NCc2ccccc2Cl)cnn1C12CC3CC(CC(C3)C1)C2,84,0,0,0,0
COc1ccc(C2CC(=O)N(C)c3ccccc3S2)cc1 (stereo not drawn),0,-,-,0,0
CCCCCn1c(=O)c(F)cn(Cc2ccc(OC)c([N+](=O)[O-])c2)c1=O,0,0,0,0,0
O=C(NCc1ccccn1)c1cc(-c2ccccc2Cl)nc2ccccc12,87.4,0,0,0,0
O=C(N/N=C/c1c(O)ccc2ccccc12)c1[nH]ncc1Br,99.8,0,0,0,0
CC(/C=N/Nc1nnc(C)c(=O)[nH]1)=C\c1ccccc1,0,0,0,0,0
COc1ccc2cc(C#N)c(SCC(=O)N3CCCC3)nc2c1,54.6,0,0,0,0
COC(=O)C1CC(O)CN1S(=O)(=O)c1cccs1 (stereo not drawn),0,-,-,0,0
CCCN1CCN(CCCNC(=O)C2CCCN(c3nc4ccc(OCC)cc4s3)C2)CC1 (stereo not drawn),64,0,0,0,0
COc1ccc(N2CCC(CNC(=S)Nc3cccc(OC)c3)C2)cc1 (stereo not drawn),60,0,0,0,0
Fc1ccc(NC(=S)N2CCN(C/C=C/c3ccccc3)CC2)c(F)c1,81,-,-,0,0
COc1ccc(C(C(=O)NC(C)(C)C)N(CC2CCCO2)C(=O)CCC(=O)Nc2cc(C)on2)cc1 (stereo not drawn),0,0,0,0,0
CCOC(=O)c1sc2nc(NC(=O)C(C)(C)C)sc2c1C,65.0,0,0,0,-
O=C(CCC1CCCN(C(=O)CC2=CCCCC2)C1)N1CCN(c2ccccn2)CC1 (stereo not drawn),0,-,-,0,0
Cc1ccc(S(=O)(=O)NC(=O)Nc2ccc(OC(F)F)cc2)cc1,-,-,-,0,-
COc1ccccc1Nc1nc2nonc2nc1N1CCC(C)CC1,0,0,0,0,0
SMILES,Lmaj promast,PTEN del growth,bCat KO growth,Dynein transport,Autophagy HCS
CCCOc1ccc(Cl)cc1CN1CCOCC1,0,0,0,0,0
Cc1ccc(Cc2ccc(C(=O)NNC(N)=S)o2)cc1,0,-,-,0,0
CC1CCCCN1S(=O)(=O)c1ccc(C(=O)Nc2sccc2C(N)=O)cc1 (stereo not drawn),0,0,0,0,+
CC(C)NCc1nnc(-c2ccccc2Cl)o1,0,-,-,0,0
Cc1ccc(NC(=O)COC(=O)c2ccc(OCc3c(C)noc3C)cc2)cc1S(=O)(=O)N1CCOCC1,0,0,0,0,0
O=C(Cn1c(=O)oc2cc(S(=O)(=O)N3CCCC3)ccc21)N1CCN(C2CCCCC2)CC1,85,0,0,0,0
CCc1ccc2c(c1)c1nnc(NN)nc1n2CC,0,0,0,0,0
CCOC(=O)c1c(-c2cccs2)csc1NC(=O)CN1CCOCC1,0,0,0,0,0
CCOc1cc(CNCCSc2nnnn2C)cc(Br)c1OCc1ccc(F)cc1,50,0,0,0,0
CCOc1ccc(NC2=C(Cl)C(=O)N(C3CCCCC3)C2=O)cc1,0,0,0,0,0

# Screening data: PubChem BioAssay, several laboratories
